Reference: ChEMBL document CHEMBL1126304 (J Med Chem, 1992)
Calls of active or inactive are those of the source. The calls are words filed in the database; no cut-off is given here.

How the values were obtained:
Felis catus [1] = test: In vivo activity against gastric secretion in conscious cat; type: functional, Stomach
Cavia porcellus = species on record: Cavia porcellus; test: In vitro activity against gastric secretion in isolated guinea pig stomach; type: functional
Histamine H2 receptor = Histamine H2 receptor (Cavia porcellus, UniProt P47747); test: Compound is evaluated for histamine H2 receptor agonistic activity in guinea pig cerebral cortex using [3H]tiotidine as radioligand; type: functional, tissue-based
Histamine H2 receptor, sequence (P47747 whole entry): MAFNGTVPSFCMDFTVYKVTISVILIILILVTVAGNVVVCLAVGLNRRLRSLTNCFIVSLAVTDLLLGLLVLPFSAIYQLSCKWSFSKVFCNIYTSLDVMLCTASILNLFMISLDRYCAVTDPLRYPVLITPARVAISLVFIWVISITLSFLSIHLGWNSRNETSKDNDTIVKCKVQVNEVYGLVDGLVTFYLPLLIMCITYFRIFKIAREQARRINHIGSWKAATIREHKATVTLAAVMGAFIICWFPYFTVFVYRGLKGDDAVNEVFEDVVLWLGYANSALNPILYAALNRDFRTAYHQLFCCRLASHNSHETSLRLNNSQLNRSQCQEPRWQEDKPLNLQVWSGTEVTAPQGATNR
How it was run: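 H2-receptor binding measured on guinea pig cerebral cortex preparations by displacement of [3H]tiotidine. Displacement curves were fitted by nonlinear regression.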

[2] = target: Histamine H2 receptor (Cavia porcellus) (UniProt P47747); test: Histamine H2 receptor agonistic activity in guinea pig right atrium; type: functional, tissue-based; conditions: Cardiac atrium
Histamine H2 receptor (Cavia porcellus), sequence (P47747 whole entry): as above

[3] = target: Histamine H2 receptor (Cavia porcellus) (UniProt P47747); test: Intrinsic activity against histamine H2 receptor; type: functional
Felis catus [4] = test: In vivo activity against gastric secretion in conscious cat; not active; type: functional, organism-based; conditions: Stomach

| Structure (SMILES) | Kd (Histamine H2 receptor) [µM] | pD2 [2] | Intrinsic activity [3] | also measured |
| --- | --- | --- | --- | --- |
| CN(C)CCc1cnc(N)s1 |  |  |  | pD2 (Felis catus [1]): 6.3; pD2 (Cavia porcellus): 5.81 |
| Cc1nc(C)c(CCN)s1 | 174 | 3.78 | 0.97 |  |
| CNc1ncc(CCN(C)C)s1 |  |  |  | pD2 (Felis catus [4]): inactive |
| CN(C)CCc1cnc(N(C)C)s1 |  |  |  | pD2 (Felis catus [4]): inactive |
| CNCCc1cnc(N)s1 |  |  |  | pD2 (Felis catus [1]): 6.52; pD2 (Cavia porcellus): 6.02 |
| Cc1ncsc1CCN | 355 | 4.67 | 0.96 |  |
| NCCc1csc(N)n1 | 110 | 4.6 | 0.94 |  |
| NCCc1c[nH]cn1 |  |  | 1 |  |
| Cc1nc(N)sc1CCN | 5.01 |  | 0.95 |  |
| N=C(NCCCc1c[nH]cn1)NCCC(c1ccc(F)cc1)c1ccccn1 (stereo not drawn) |  | 8 |  |  |
| N=C(NCCCc1c[nH]cn1)NCCC(c1ccccc1)c1ccccc1 |  | 7.7 |  |  |
| CN(C)CCCSC(=N)N | 26.3 | 5.67 | 1.06 |  |
| N=C(N)NCCCc1c[nH]cn1 |  | 4.7 |  |  |
| NCCc1cnc(N)s1 | 15.1 | 5.51 | 1 | pD2 (Felis catus [1]): 6.1 |
